# E-sel TNF inh: blocks E-selectin expression induced by TNF alpha. actives 0.71% (n = 120,000). inhibition, % at 2 µM. HUVEC TNFa-induced E-selectin immunofluorescence, high content;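 active means inhibition above the batch mean plus 3 SD, and confirmed as a hit on visual image review, cut at about 43% in these data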
# FAK inh: inhibitors of human focal adhesion kinase; biochemical FAK kinase activity assay; inhibition, %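 (tested at 7 µM)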; actives 0.84% (n = 97,000); in the data active means inhibition above about 19%
# F-actin modifier: cytoskeleton assembly modification; actives 0.18% (n = 91,000); AID 836; inhibition, % at 2 µM; HUVEC TNFa F-actin phalloidin imaging, high content;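 active means inhibition above the batch mean plus 3 SD and confirmed as a hit by visual image inspection, cut at about 30% in these data, passing the limit was not always enough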
# PLK1 inh: PLK1 (human) kinase inhibition; P53350; recombinant PLK1 kinase, TR-FRET peptide phosphorylation; inhibition, % at 10 µM; actives 0.53% (n = 97,000); AID 619;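 active means inhibition of 50% or more in the single-concentration screen; inactive means inhibition below 50%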
# Target sequence (P53350 whole entry, looked up): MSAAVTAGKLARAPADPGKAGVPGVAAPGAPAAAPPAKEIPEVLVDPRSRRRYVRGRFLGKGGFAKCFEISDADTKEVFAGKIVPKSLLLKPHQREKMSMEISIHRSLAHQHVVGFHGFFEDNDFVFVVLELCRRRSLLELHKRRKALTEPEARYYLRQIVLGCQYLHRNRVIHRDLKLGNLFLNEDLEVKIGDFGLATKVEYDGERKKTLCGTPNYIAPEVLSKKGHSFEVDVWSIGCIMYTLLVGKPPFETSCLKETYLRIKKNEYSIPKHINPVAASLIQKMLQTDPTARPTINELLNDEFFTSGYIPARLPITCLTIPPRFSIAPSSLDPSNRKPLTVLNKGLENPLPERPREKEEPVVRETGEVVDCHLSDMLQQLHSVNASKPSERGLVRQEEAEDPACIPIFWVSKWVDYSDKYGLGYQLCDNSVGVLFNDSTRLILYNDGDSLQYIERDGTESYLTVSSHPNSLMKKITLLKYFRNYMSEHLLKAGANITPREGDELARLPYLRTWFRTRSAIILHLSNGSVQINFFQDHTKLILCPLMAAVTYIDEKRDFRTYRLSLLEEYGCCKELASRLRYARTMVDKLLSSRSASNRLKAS
# Plk1 PBD FP: inhibitors of human Plk1 polo box domain binding. AID 693. actives 0.13% (n = 97,000). inhibition, %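 (tested at about 20 µM)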. Plk1 PBD phosphopeptide binding, fluorescence polarization; in the data active means inhibition above about 34%, passing the limit was not always enough
# HIV Rev-RRE inh: disrupts HIV-1 Rev binding to RRE RNA. Rev peptide-RRE RNA binding, FRET. inhibition, % at 8 µM. actives 0.79% (n = 97,000). AID 704;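 active means inhibition above the screen-wide mean plus 3 SD, cut at about 35% in these data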
#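 System: Cy5-labelled duplex RRE RNA binding fluorescein-labelled HIV Rev peptide; Signal: fluorescein-to-Cy5 FRET, 480 nm excitation; Also added: labelled Rev peptide; Compound: one concentration, 8 µM nominal; Buffer or medium: HEPES pH 7.5 salt buffer with EDTA; Read-out: % inhibition of FRET ratio versus controls; Schedule: 5 min preincubation and 15 min binding, 25 °C.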
# Numbers stand for hits; 0 = inactive; - = not tested or not shown; [ ] = dose if it differs, or a comment. The list is not random: actives were taken first. Their share in the collection is about 2.2%.
SMILES,E-sel TNF inh,FAK inh,F-actin modifier,PLK1 inh,Plk1 PBD FP,HIV Rev-RRE inh
Cc1sc2nc(SCC(=O)NCc3cccs3)[nH]c(=O)c2c1C,-,0,0,51.6,0,0
CCCCN(CCCC)c1nc(OC)nc(-n2nnc(C(C)=O)c2C)n1,0,0,0,0,0,0
CC(=O)N1CCc2cc(C(=O)CN3CCN(c4cccc(Cl)c4)CC3)ccc21,0,0,0,0,0,0
CCOC(=O)n1c(=O)oc2cc(S(=O)(=O)N3CCCCC3)ccc21,0,0,0,0,0,0
Cc1cccc(NC(=O)Nc2ccc(C#N)cc2)n1,54.5,-,-,-,-,-
Fc1ccc(C2CC(c3ccccc3)n3ncnc3N2)cc1 (stereo unspecified),0,0,0,0,0,0
CCOC(=O)/C(C#N)=C1/C=Cc2ccccc2N1CC,53.1,-,-,-,-,-
COc1cccc(-c2cc(C(=O)N3CC4(C)CC3CC(C)(C)C4)no2)c1 (stereo unspecified),0,0,0,0,0,0
CO/N=C/C(C#N)=C/c1cc(C(=O)c2ccccc2)cn1C,0,-,-,-,-,-
Cc1ccc(S(=O)(=O)Nc2nc3ccccc3nc2NCc2ccco2)cc1,0,0,0,0,0,45.8
N#CC1=C(N)Oc2cc(Nc3ccccc3)ccc2C1c1ccncc1 (stereo unspecified),53.8,0,0,0,0,0
CCc1nnc(NC(=O)C2CCC2)s1,0,0,0,0,0,0
O=C1C(=O)N(CCc2c[nH]c3ccccc23)C(c2cccnc2)/C1=C(/O)c1ccccc1 (stereo unspecified),0,-,-,-,-,-
CCN(CC(=O)Nc1ccccc1OC)CC(=O)Nc1c(Cl)ccc(C)c1Cl,0,-,-,-,-,-
CCn1cc(C(=O)N2CCOCC2)c(=O)c2cc(S(=O)(=O)N(C)C)ccc21,-,0,-,69.2,0,0
N#CCCn1cc(C(CC(=O)c2ccc(Br)cc2)C(=O)O)c2ccccc21 (stereo unspecified),-,0,-,55.9,0,0
CCCCC(=O)NC(=S)Nc1cccc(NC(=O)c2ccco2)c1,0,-,-,-,-,-
COc1cc(/C=C/C(=O)c2c(O)cc(C)oc2=O)cc(OC)c1O,0,0,-,0,0,38.3
CCOc1ccccc1C1C(C#N)=C(N)SC(N)=C1C#N,0,0,0,0,0,36.9
CCOC(=O)c1sc(N)c(C#N)c1COC(=O)CNC(=O)c1ccccc1,0,0,0,0,0,50.7
Cc1ccc(C)c(NC(=O)Cn2nc(C(F)(F)F)cc2C2CC2)c1,0,0,0,0,0,0
C=CCN1CCN(C(c2cc(OC)ccc2OC)c2nnnn2CC2CCCO2)CC1 (stereo unspecified),71,0,0,0,0,0
CN1CCN(c2ccc(Cl)cc2NC(=O)c2ccc(S(=O)(=O)N(C)C)cc2)CC1,-,0,0,0,0,0
Cc1ccc(NC(=O)CN(C)CC(=O)Nc2ccc(N3CCOCC3)cc2)c(C)c1,0,-,-,-,-,-
CN(C)CCNC(=O)/C(=C/c1ccc(-c2ccc(Cl)cc2)o1)NC(=O)c1ccccc1,93.5,-,-,-,-,-
SMILES,E-sel TNF inh,FAK inh,F-actin modifier,PLK1 inh,Plk1 PBD FP,HIV Rev-RRE inh
C=CCNC(=O)C1CC(=O)N(c2ccc(C)cc2)C1 (stereo unspecified),-,0,-,59.2,0,0
COc1cc(/C=N\Nc2ccc([N+](=O)[O-])cc2)ccc1OCC(=O)Nc1ccc(C)c(C)c1,0,0,0,0,0,76.2[fluorescence artefact?]
N#C/C(C(=O)N1CCOCC1)=C1/SC(Cc2ccccc2)C(=O)N1c1ccccc1 (stereo unspecified),-,0,0,0,0,44.0
CN(C(=O)c1ccccc1OC1CCN(S(C)(=O)=O)CC1)C1CCOC1 (stereo unspecified),0,-,-,-,-,-
COC(=O)C1=NN(c2ccc(C)cc2)C2(S1)SC(C(C)=O)=C(C)N2c1ccccc1 (stereo unspecified),0,0,0,0,0,36.6
O=S(=O)(c1ccccc1)n1c(C(O)c2ccccn2)cc2ccccc21 (stereo unspecified),0,-,-,-,-,-
CN1CCN(Cc2cn[nH]c2-c2ccc(F)cc2F)[C@@H](c2ccccc2)C1,0,-,-,-,-,-
CCS(=O)(=O)Nc1ccc(-c2cc(-c3ccccc3)c3cc(C)ccc3n2)cc1,78.8,-,-,-,-,-
COc1ccc(S(=O)(=O)N(CC(N)=O)C2CCCCC2)cc1Cl,45,0,0,0,0,0
CCOC(=O)C[n+]1c(C)sc2ccc(OC)cc21,66,0,0,0,0,0
c1ccc(CSc2ccc(-c3cccnc3)nn2)nc1,0,-,-,-,-,-
Cn1c(=O)[nH]c(=O)c2c1nc(N1CCCCC1)n2CCCSc1nnnn1-c1ccccc1,89.2,-,-,-,-,-
CCN(CC)c1ccc(/C=C(/C#N)c2nc3ccccc3[nH]2)c(OC(C)C)c1,-,0,0,0,0,135.8[fluorescence artefact?]
